Experimental data as given in PMC12554292 (Drug Design, Development and Therapy, 2025).
Read-outs that look alike come from different tables or passages of the source. Each block holds one molecule with its values, some of them ahead of it.

What was measured:
Huh-7 cells [1] = experiment: CCK-8 cell viability and IC50 measurement, Huh-7; assay type: cell-based, human; conditions: read-out: IC50 Huh-7
Procedure, shortened: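 Huh-7 cells (ATCC) in DMEM or RPMI 1640 with 10% FBS, 37°C, 5% CO2; seeded 3 × 10^3 cells/well and left to adhere overnight. […] CCK-8 added for 1 h, A450 read. Viability as % of control; IC50 from inhibition by nonlinear regression. n > 5; mean ± SE.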

Huh-7 cells [2] = experiment: Live and dead cell staining; assay type: cell-based, human; conditions: 5, 10, 20 μM, 24h
Procedure, shortened: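 Huh-7 cells seeded at 3 × 10^3 cells/well and incubated overnight. Treated with test compound at 0, 5, 10 or 20 μM for 24 h, then stained with Calcein-AM and PI for 1 h in the dark and imaged by fluorescence confocal microscopy. 5–6 replicates per group.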

Huh-7 cells [3] = experiment: Apoptosis assay; assay type: cell-based, human; conditions: 5, 10, 20 μM, 72h
Huh-7 cells [4] = experiment: RT-PCR gene expression analysis; assay type: cell-based, human; conditions: 10 μM, 72 h
Procedure, shortened: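 Huh-7 cells in 12-well plates were treated with 10 μM test compound for 72 h. Total RNA was extracted with TRIzol, and gene expression was measured by SYBR Green real-time PCR using specific primer pairs.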

Huh-7 cells [5] = experiment: DNA damage staining; assay type: cell-based, human; conditions: 5, 10, 20 μM, 24h
Procedure, shortened: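 Huh-7 cells seeded at 3 × 10^3 cells/well and exposed to test compound at 0, 5, 10 or 20 μM for 24 h. Stained with a DNA damage detection kit (nuclei blue, DNA-damaged cells green), then imaged by fluorescence microscopy. 5–6 replicates per group.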

Huh-7 cells [6] = experiment: Autophagy staining assay; assay type: cell-based, human; conditions: 5, 10, 20 μM, 24 h, MDC probe
Procedure, shortened: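 Huh-7 cells were seeded at 3 × 10^3 cells/well and exposed to 0, 5, 10 or 20 μM test compound for 24 h. Medium was removed, and cells were stained with monodansylcadaverine for 1 h in the dark at 37°C, then imaged by confocal microscopy. Replicates: 5–6 per group.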

Female KM mice = experiment: Acute oral toxicity test; assay type: in vivo; conditions: 500 mg/kg, intragastric administration
Procedure, shortened: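 Female Kunming mice (SPF, 8 weeks), acclimated 7 days with free water on a 12 h light/dark cycle; 6 per group. Test compound at 500 mg/kg given intragastrically in 5% DMSO + 40% PEG300 + 1% Tween 80 + 54% saline; controls received an equal volume of vehicle. Body weight and appearance were followed for 14 days. Heart, liver, spleen, lungs and kidneys were then weighed for organ coefficients and examined by H&E histology.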

Huh-7 cells [7] = experiment: Western blot protein expression analysis; assay type: cell-based, human; conditions: 10 μM, 72 h
Procedure, shortened: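 Huh-7 cells in 12-well plates were treated with 10 μM test compound for 72 h. Whole-cell protein was extracted in RIPA buffer with protease/phosphatase inhibitors and immunoblotted for γH2AX, caspase-3, caspase-9, PARP, cyclin D, cyclin E, LC3 and β-actin. Six replicates per group; mean ± SEM, two-tailed t-test.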

[8] = target: MET receptor tyrosine kinase (RTK); conditions: read-out: IC50 MET receptor tyrosine kinase; cited from earlier work
ABHD6 = conditions: cited from earlier work

SMILES: O=C(Nc1ccc(Cl)cc1)Nc1cccc(-c2cn(Cc3ccc(Br)cc3)nn2)c1 [Compound 3c, 1-(3-(1-(4-Bromobenzyl)-1H-1,2,3-Triazol-4-Yl)phenyl)-3-(4-Chlorophenyl)urea]
IC50 (Huh-7 cells [1]; Homo sapiens, Huh-7, 72 h): 10.2 ± 1.32 µM
Dead and living cells staining (Huh-7 cells [2]): dead cells were increased significantly in a dose-dependent manner
apoptotic cells (Huh-7 cells [3]): dose-dependent increases in apoptotic cells
expression of Keap1 (mRNA) (Huh-7 cells [4]): upregulated
expression of oxidative stress genes Nrf2, Gpx4, TNFa (mRNA) (Huh-7 cells [4]): no significant changes
expressions of p53, p21, H2AX, Bcl2, caspase6, caspase7, ATG5 and ATG7 (mRNA) (Huh-7 cells [4]): did not influence
DNA damage (Huh-7 cells [5]): significantly stimulated DNA damage in a concentration-dependent manner
autophagosome in tumor cells (Huh-7 cells [6]): increased dramatically
mortality (Female KM mice; 14-day observation, female KM mice): no mortality
body weight vs vehicle control group (Female KM mice; 14 days, all time points): no statistically significant differences
organ coefficient and histopathological assessments of major organs (Female KM mice; cardiac, hepatic, splenic, pulmonary, renal tissues): no detectable toxicological alterations

IC50 (Huh-7 cells [1]; Homo sapiens, Huh-7, 72 h): 12.2 ± 1.31 µM
SMILES: O=C(Nc1cccc(-c2cn(Cc3ccc(Br)cc3)nn2)c1)Nc1ccccc1Br [Compound 3e, 1-(3-(1-(4-Bromobenzyl)-1H-1,2,3-Triazol-4-Yl)phenyl)-3-(2-Bromophenyl)urea]
Dead and living cells staining (Huh-7 cells [2]): dead cells were increased significantly in a dose-dependent manner
apoptotic cells (Huh-7 cells [3]): dose-dependent increases in apoptotic cells
DNA damaged genes and autophagy genes (mRNA) (Huh-7 cells [4]): not changed
expression of Bcl2 (mRNA) (Huh-7 cells [4]): increased largely
expression of Gpx4 and TNFa (mRNA) (Huh-7 cells [4]): also increased
H2AX protein expression (Huh-7 cells [7]): significantly increased
DNA damage (Huh-7 cells [5]): significantly stimulated DNA damage in a concentration-dependent manner
autophagosome in tumor cells (Huh-7 cells [6]): increased dramatically

IC50 (Huh-7 cells [1]; 72-hour exposure, CCK-8): 39 ± 0.56 µM
SMILES: O=c1[nH]cc(F)c(=O)[nH]1 [Compound 5-FU, reference compound]

IC50 (Huh-7 cells [1]; Homo sapiens, Huh-7, 72 h): > 50 µM
SMILES: O=C(Nc1ccc(Cl)cc1)Nc1ccc(-c2cn(Cc3ccc(Cl)cc3)nn2)cc1 [Compound 5a, 1-(4-(1-(4-Chlorobenzyl)-1H-1,2,3-Triazol-4-Yl)phenyl)-3-(4-Chlorophenyl)urea]

IC50 (Huh-7 cells [1]; Homo sapiens, Huh-7, 72 h): > 50 µM
SMILES: O=C(Nc1ccc(Cl)cc1)Nc1ccc(-c2cn(Cc3cccc(Cl)c3)nn2)cc1 [Compound 5b, 1-(4-(1-(3-Chlorobenzyl)-1H-1,2,3-Triazol-4-Yl)phenyl)-3-(4-Chlorophenyl)urea]

IC50 (Huh-7 cells [1]; Homo sapiens, Huh-7, 72 h): > 50 µM
SMILES: O=C(Nc1ccc(Cl)cc1)Nc1ccc(-c2cn(Cc3ccc(Br)cc3)nn2)cc1 [Compound 5c, 1-(4-(1-(4-Bromobenzyl)-1H-1,2,3-Triazol-4-Yl)phenyl)-3-(4-Chlorophenyl)urea]

IC50 (Huh-7 cells [1]; Homo sapiens, Huh-7, 72 h): > 50 µM
SMILES: O=C(Nc1ccc(-c2cn(Cc3ccc(Cl)cc3)nn2)cc1)Nc1ccccc1Br [Compound 5d, 1-(2-Bromophenyl)-3-(4-(1-(4-Chlorobenzyl)-1H-1,2,3-Triazol-4-Yl)phenyl)urea]

IC50 (Huh-7 cells [1]; Homo sapiens, Huh-7, 72 h): > 50 µM
SMILES: O=C(Nc1ccc(-c2cn(Cc3ccc(Br)cc3)nn2)cc1)Nc1ccccc1Br [Compound 5e, 1-(4-(1-(4-Bromobenzyl)-1H-1,2,3-Triazol-4-Yl)phenyl)-3-(2-Bromophenyl)urea]

IC50 (Huh-7 cells [1]; Homo sapiens, Huh-7, 72 h): > 50 µM
SMILES: O=C(NCc1cn(Cc2ccc(Cl)cc2)nn1)Nc1ccc(Cl)cc1 [Compound 7a, 1-((1-(4-Chlorobenzyl)-1H-1,2,3-Triazol-4-Yl)methyl)-3-(4-Chlorophenyl)urea]

IC50 (Huh-7 cells [1]; Homo sapiens, Huh-7, 72 h): > 50 µM
SMILES: O=C(NCc1cn(Cc2cccc(Cl)c2)nn1)Nc1ccc(Cl)cc1 [Compound 7b, 1-((1-(3-Chlorobenzyl)-1H-1,2,3-Triazol-4-Yl)methyl)-3-(4-Chlorophenyl)urea]

IC50 (Huh-7 cells [1]; Homo sapiens, Huh-7, 72 h): > 50 µM
SMILES: O=C(NCc1cn(Cc2ccc(Br)cc2)nn1)Nc1ccc(Cl)cc1 [Compound 7c, 1-((1-(4-Bromobenzyl)-1H-1,2,3-Triazol-4-Yl)methyl)-3-(4-Chlorophenyl)urea]

IC50 (Huh-7 cells [1]; Homo sapiens, Huh-7, 72 h): > 50 µM
SMILES: O=C(NCc1cn(Cc2ccc(Cl)cc2)nn1)Nc1ccccc1Br [Compound 7d, 1-(2-Bromophenyl)-3-((1-(4-Chlorobenzyl)-1H-1,2,3-Triazol-4-Yl)methyl)urea]

IC50 (Huh-7 cells [1]; Homo sapiens, Huh-7, 72 h): > 50 µM
SMILES: O=C(NCc1cn(Cc2ccc(Br)cc2)nn1)Nc1ccccc1Br [Compound 7e, 1-((1-(4-Bromobenzyl)-1H-1,2,3-Triazol-4-Yl)methyl)-3-(2-Bromophenyl)urea]

SMILES: O=C(NCCN1CCOCC1)Nc1nc2ccc(Sc3nnc4ccc(-c5ccc(F)cc5)nn34)cc2s1 [II]
IC50 [8]: 0.0042 µM

SMILES: O=C(c1cccc(-c2ccc(-c3cn(C(=O)N4CCCCC4c4ccccc4)nn3)cc2)c1)N1CCCCC1 (stereo not drawn) [KT185]
in vivo selectivity (ABHD6): exceptional in vivo selectivity
